Measurements published in paper PMC9446082 (Pharmacology Research & Perspectives, 2022).

Legend:
ERK phosphorylation = ERK phosphorylation in wild-type Sf9 cells; assay type: cell-based, Spodoptera frugiperda; conditions: wild-type (non-transfected) Sf9 cells, data not shown
[1] = test system: GPER‐transduced Sf9 cells; assay: EdU incorporation proliferation assay in GPER-transduced Sf9 cells; assay type: cell-based; conditions: Spodoptera frugiperda, read-out: Cell proliferation IC50
GPER [2] = molecular target: T1, GPER (Homo sapiens, UniProt Q99527); assay: [3H] 2-ME competition binding in GPER-transduced Sf9 cell particulate fractions
GPER [3] = molecular target: T1, GPER; assay: Guanine nucleotide sensitivity of [3H] 2-ME high-affinity binding; conditions: GppNHp 100 μM, 5 mM Mg++, n = 3
Procedure, shortened: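 Sf9 particulate fraction expressing baculovirus-delivered GPER, incubated with [³H]2-ME (0.5–2 nM) with or without 100 μM GppNHp. Mg⁺⁺ was 5 mM to favour the high-affinity agonist state. Binding was in Tris-HCl pH 7.4 buffer with BSA, 120 min at 15°C. Reactions were stopped with ice-cold buffer, filtered and scintillation counted. Specific binding is total minus binding with 100 nM cold 2-ME added 12 min before radioligand.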

GPER [4] = molecular target: T1, GPER; assay: Dissociation rate of [3H] 2-ME binding in GPER-transduced Sf9 cells; conditions: corresponding to Koff
Procedure, shortened: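 Particulate fraction (1000 × g then 20 000 × g spins) from Sf9 cells 48 h after human GPER baculovirus infection. Incubated with 2 nM [³H]2-ME for 120 min at 15°C, then diluted tenfold with ice-cold binding buffer (50 mM Tris-HCl pH 7.4). Bound radioactivity was sampled from 5 to 120 s by vacuum filtration through cellulose nitrate and scintillation counting. Nonspecific binding was taken with 100 nM unlabelled 2-ME. Mean ± SD, n = 4.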

T1 sequence (Q99527 whole entry, species assumed): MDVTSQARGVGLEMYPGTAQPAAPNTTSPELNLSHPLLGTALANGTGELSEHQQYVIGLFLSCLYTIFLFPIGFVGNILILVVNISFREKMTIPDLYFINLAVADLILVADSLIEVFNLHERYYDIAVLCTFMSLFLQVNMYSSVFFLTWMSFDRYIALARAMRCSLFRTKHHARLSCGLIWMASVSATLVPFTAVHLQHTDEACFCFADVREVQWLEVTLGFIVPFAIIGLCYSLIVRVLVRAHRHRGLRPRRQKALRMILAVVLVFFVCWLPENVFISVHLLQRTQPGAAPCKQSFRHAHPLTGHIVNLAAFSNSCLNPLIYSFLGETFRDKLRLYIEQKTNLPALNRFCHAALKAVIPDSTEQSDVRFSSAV

CC(=O)c1ccc2c(c1)[C@@H]1C=CC[C@@H]1[C@H](c1cc3c(cc1Br)OCO3)N2 (relative stereo) [G1, 1‐[(3aS,4R,9bR‐rel)‐4‐(6‐bromo‐1,3‐benzodioxol‐5‐yl)‐3a,4,5,9b‐tetrahydro‐[^3H]‐cyclopenta[c]quinolin‐8‐yl]‐ethanone]
Inhibition of ERK phosphorylation in wild-type Sf9 cells (ERK phosphorylation): did not inhibit

COc1cc2c(cc1O)CC[C@@H]1[C@@H]2CC[C@]2(C)[C@@H](O)CC[C@@H]12 [2‐ME, 2‐Methoxyestradiol]
IC50 [1]: 0.026 nM
Ki (GPER [2]): 1.5 nM
Inhibition of ERK phosphorylation in wild-type Sf9 cells (ERK phosphorylation): did not inhibit

C[C@]12CCC(=O)C=C1CC[C@@H]1[C@@H]2[C@@H](O)C[C@]2(C=O)[C@@H](C(=O)CO)CC[C@@H]12 [Aldosterone]
IC50 [1]: 0.104 nM
Ki (GPER [2]): 24 nM
Inhibition of ERK phosphorylation in wild-type Sf9 cells (ERK phosphorylation): did not inhibit

C[C@]12CC[C@@H]3c4ccc(O)cc4CC[C@H]3[C@@H]1CC[C@@H]2O [E2, Estradiol]
Inhibition of ERK phosphorylation in wild-type Sf9 cells (ERK phosphorylation): did not inhibit

Nc1nc2c(ncn2[C@@H]2O[C@H](COP(=O)(O)OP(=O)(O)NP(=O)(O)O)[C@@H](O)[C@H]2O)c(=O)[nH]1 [GppNHp]
Reduction of high-affinity [3H] 2-ME binding (GPER [3]; [3H] 2-ME 0.5 nM): 46 ± 23%
Reduction of high-affinity [3H] 2-ME binding (GPER [3]; [3H] 2-ME 1 nM): 19 ± 7%
Reduction of high-affinity [3H] 2-ME binding (GPER [3]; [3H] 2-ME 2 nM): 53 ± 24

[^3H] 2‐methoxyestradiol
Dissociation half-life (GPER [4]): 21 s
